Results published in ChEMBL document CHEMBL1136800 (J Med Chem, 2003).
pEC50, pIC50: −log10 of the molar value.

How the values were obtained:
[1] = biological target: cGMP-specific 3',5'-cyclic phosphodiesterase (Bos taurus, UniProt Q28156); experiment: Inhibitory activity against bovine PDE5 (phosphodiesterase-5).
[2] = Increase in intracellular cGMP concentration in atrial natriuretic factor treated rat aortic smooth muscle cells.; format: functional, tissue-based; details: Aorta
Outline: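 Primary rat aortic smooth muscle cells grown in DMEM with 10% FCS and used at confluence (3-5 days). Compound in PBS for 30 min at 37 °C, then ANF 0.1 µM for 10 min at 37 °C. Intracellular cGMP extracted with 65% ethanol and measured by scintillation proximity immunoassay, in triplicate wells; DMSO ≤0.1%. EC50 is the concentration giving half the maximal cGMP increase seen at saturating compound.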

Phosphodiesterase 1 = Phosphodiesterase 1 (Bos taurus, UniProt Q01061+P14100); experiment: Inhibition of bovine aorta PDE1 (phosphodiesterase 1); format: protein assay
Outline: (§1)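 Incubated 30 min at 30 °C under initial-velocity conditions (≤10-15% hydrolysis). Product separated on QAE Sephadex and counted by scintillation; final DMSO 2%.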

Phosphodiesterase 3B = Phosphodiesterase 3B (Bos taurus, UniProt E1BN64); experiment: Inhibition of bovine aorta PDE3 (phosphodiesterase 3); outline: as §1
Phosphodiesterase 3B, sequence (E1BN64 whole entry): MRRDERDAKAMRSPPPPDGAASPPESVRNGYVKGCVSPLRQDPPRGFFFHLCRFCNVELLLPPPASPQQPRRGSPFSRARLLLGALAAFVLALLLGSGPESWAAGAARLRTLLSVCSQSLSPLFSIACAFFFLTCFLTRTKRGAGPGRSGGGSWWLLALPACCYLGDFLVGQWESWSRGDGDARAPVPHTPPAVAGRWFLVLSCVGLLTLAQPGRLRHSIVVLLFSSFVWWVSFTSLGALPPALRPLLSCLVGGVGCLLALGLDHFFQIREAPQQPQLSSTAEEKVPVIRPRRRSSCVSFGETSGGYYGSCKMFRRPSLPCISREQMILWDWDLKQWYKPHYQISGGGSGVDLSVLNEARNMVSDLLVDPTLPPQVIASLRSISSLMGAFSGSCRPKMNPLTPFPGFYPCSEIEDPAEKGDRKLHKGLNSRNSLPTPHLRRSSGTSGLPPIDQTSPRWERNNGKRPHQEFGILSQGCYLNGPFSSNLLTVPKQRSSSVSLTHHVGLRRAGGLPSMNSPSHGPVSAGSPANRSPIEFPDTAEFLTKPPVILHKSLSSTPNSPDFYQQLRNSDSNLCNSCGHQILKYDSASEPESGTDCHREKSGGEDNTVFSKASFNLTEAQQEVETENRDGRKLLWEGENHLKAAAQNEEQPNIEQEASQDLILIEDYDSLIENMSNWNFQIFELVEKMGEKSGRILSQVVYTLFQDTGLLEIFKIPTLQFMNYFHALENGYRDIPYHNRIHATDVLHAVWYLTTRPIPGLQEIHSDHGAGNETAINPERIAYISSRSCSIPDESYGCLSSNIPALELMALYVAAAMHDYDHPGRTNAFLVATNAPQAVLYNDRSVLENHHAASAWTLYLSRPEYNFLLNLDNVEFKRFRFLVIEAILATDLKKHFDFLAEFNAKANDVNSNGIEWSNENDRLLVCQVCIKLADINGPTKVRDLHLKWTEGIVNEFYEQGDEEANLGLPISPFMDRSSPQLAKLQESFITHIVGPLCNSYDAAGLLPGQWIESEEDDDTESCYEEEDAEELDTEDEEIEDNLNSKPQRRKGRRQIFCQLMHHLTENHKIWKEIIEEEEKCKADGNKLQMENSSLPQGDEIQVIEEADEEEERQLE

[3] = biological target: cGMP-dependent 3',5'-cyclic phosphodiesterase (Homo sapiens, UniProt O00408); experiment: Inhibition of human recombinant PDE2 (phosphodiesterase 2); outline: as §1
cGMP-dependent 3',5'-cyclic phosphodiesterase, sequence (O00408 whole entry): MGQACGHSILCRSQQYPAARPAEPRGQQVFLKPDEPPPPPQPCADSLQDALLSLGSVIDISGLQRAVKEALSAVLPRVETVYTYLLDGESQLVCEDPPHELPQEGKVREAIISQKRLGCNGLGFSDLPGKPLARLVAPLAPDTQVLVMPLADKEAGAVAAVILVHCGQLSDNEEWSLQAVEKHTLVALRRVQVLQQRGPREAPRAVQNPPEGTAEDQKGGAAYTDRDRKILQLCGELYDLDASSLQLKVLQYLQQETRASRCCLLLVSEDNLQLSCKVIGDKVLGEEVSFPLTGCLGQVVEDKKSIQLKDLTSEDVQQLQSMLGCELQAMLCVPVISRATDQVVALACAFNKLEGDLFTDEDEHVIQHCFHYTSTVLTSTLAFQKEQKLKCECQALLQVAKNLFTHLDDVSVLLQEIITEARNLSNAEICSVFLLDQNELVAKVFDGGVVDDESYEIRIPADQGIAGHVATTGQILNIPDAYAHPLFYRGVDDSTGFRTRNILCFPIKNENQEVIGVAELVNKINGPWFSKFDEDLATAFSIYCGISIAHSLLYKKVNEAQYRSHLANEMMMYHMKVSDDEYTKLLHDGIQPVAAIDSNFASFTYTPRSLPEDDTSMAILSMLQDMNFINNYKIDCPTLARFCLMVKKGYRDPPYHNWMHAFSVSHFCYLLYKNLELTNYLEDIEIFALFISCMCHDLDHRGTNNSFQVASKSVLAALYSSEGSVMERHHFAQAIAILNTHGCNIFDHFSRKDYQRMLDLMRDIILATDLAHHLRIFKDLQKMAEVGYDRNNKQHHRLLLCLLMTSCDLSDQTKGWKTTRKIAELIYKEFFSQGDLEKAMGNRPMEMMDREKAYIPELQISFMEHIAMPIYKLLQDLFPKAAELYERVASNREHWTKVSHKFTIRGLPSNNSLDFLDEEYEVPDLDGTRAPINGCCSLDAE

Phosphodiesterase 4 = Phosphodiesterase 4 (Homo sapiens, UniProt P27815+Q08499+Q07343+Q08493); experiment: Inhibition of human recombinant PDE4 (phosphodiesterase 4); format: protein assay; outline: as §1

Structure (SMILES) | pIC50 [1] | pEC50 [2] | pIC50 (Phosphodiesterase 1) | pIC50 (Phosphodiesterase 3B) | pIC50 [3] | pIC50 (Phosphodiesterase 4) | IC50 (Phosphodiesterase 1) [nM] | IC50 (Phosphodiesterase 4) [nM]
COc1ccc([C@H]2c3[nH]c4ccccc4c3C[C@@H]3C(=O)NC(=O)N23)cc1 | 7.70 | 5.52 | – | – | – | – | – | –
CCCCN1C(=O)[C@H]2Cc3c([nH]c4ccccc34)[C@@H](c3cccnc3)N2C1=O | 7.05 | – | – | – | – | – | – | –
CCCCN1C(=O)[C@H]2Cc3c(n(C)c4ccccc34)[C@@H](c3ccc(OC)cc3)N2C1=O | < 5.00 | – | – | – | – | – | – | –
COc1ccc([C@H]2c3[nH]c4ccccc4c3C[C@@H]3C(=O)N(C4CCCCC4)C(=O)N23)cc1 | 8.52 | 7.00 | – | – | – | – | – | –
CCCCN1C(=O)[C@H]2Cc3c([nH]c4ccccc34)[C@@H](c3cccc(Cl)c3)N2C1=O | 7.30 | 5.40 | – | – | – | – | – | –
CCCCN1C(=O)[C@H]2Cc3c([nH]c4ccccc34)[C@@H](c3ccoc3)N2C1=O | 7.00 | – | – | – | – | – | – | –
CCCCN1C(=O)[C@H]2Cc3c([nH]c4ccccc34)[C@@H](c3ccncc3)N2C1=O | 6.52 | – | – | < 5.00 | – | – | 2000 | > 10000
CCCCN1C(=O)[C@H]2Cc3c([nH]c4ccccc34)[C@H](c3ccccc3)N2C1=O | 7.70 | 5.70 | – | – | – | – | – | –
CCCCN1C(=O)[C@H]2Cc3c([nH]c4ccccc34)[C@H](c3ccc(OC)cc3)N2C1=O | – | 6.00 | – | < 5.00 | < 5.00 | – | > 10000 | > 10000
COc1ccc([C@H]2c3[nH]c4ccccc4c3C[C@@H]3C(=O)N(Cc4cccnc4)C(=O)N23)cc1 | 7.70 | 5.26 | – | – | – | – | – | –
CCCCN1C(=O)[C@H]2Cc3c([nH]c4ccccc34)[C@@H](c3ccc(OC)cc3)N2C1=O | – | 6.15 | – | < 5.00 | < 5.00 | – | > 10000 | > 10000
CCOC(=O)c1cc2c(cn1)[nH]c1ccccc12 | 6.10 | – | – | – | – | – | – | –
CCCCN1C(=O)[C@H]2Cc3c([nH]c4ccccc34)[C@H](c3cccc(Cl)c3)N2C1=O | 7.30 | < 5.00 | – | – | – | – | – | –
CCCCN1C(=O)[C@H]2Cc3c([nH]c4ccccc34)[C@H](c3ccccc3OC)N2C1=O | 6.00 | – | – | – | – | – | – | –

The next lines start with the values.

pIC50 [1] | pEC50 [2] | pIC50 (Phosphodiesterase 1) | pIC50 (Phosphodiesterase 3B) | pIC50 [3] | pIC50 (Phosphodiesterase 4) | IC50 (Phosphodiesterase 1) [nM] | IC50 (Phosphodiesterase 4) [nM] | Structure (SMILES)
8.15 | 6.52 | < 5.00 | < 5.00 | < 5.00 | < 5.00 | – | – | COc1ccc([C@@H]2c3[nH]c4ccccc4c3C[C@@H]3C(=O)N(C4CCCCC4)C(=O)N23)cc1
7.30 | < 5.00 | – | – | – | – | – | – | CCCCN1C(=O)[C@H]2Cc3c([nH]c4ccccc34)[C@@H](c3ccc(Cl)cc3)N2C1=O
8.00 | 6.40 | – | – | – | – | – | – | CCN1C(=O)[C@H]2Cc3c([nH]c4ccccc34)[C@@H](c3ccc(OC)cc3)N2C1=O
8.22 | 5.82 | – | – | – | – | – | – | COc1ccc([C@H]2c3[nH]c4ccccc4c3C[C@@H]3C(=O)N(CCc4ccccn4)C(=O)N23)cc1
6.52 | – | – | – | – | – | – | – | CCCCN1C(=O)[C@H]2Cc3c([nH]c4ccccc34)[C@H](c3ccc(C#N)cc3)N2C1=O
7.52 | 5.46 | – | – | – | – | – | – | COc1ccc([C@H]2c3[nH]c4ccccc4c3C[C@@H]3C(=O)N(CCN(C)C)C(=O)N23)cc1
8.40 | 6.82 | – | < 5.00 | < 5.00 | – | > 10000 | > 10000 | COc1ccc([C@@H]2c3[nH]c4ccccc4c3C[C@@H]3C(=O)N(Cc4ccccc4)C(=O)N23)cc1
6.05 | – | – | – | – | – | – | – | CCCCN1C(=O)[C@H]2Cc3c([nH]c4ccccc34)[C@@H](c3ccc(C#N)cc3)N2C1=O
8.15 | 5.82 | – | – | – | – | – | – | CCN1C(=O)[C@H]2Cc3c([nH]c4ccccc34)[C@H](c3ccc(OC)cc3)N2C1=O
7.52 | – | – | – | – | – | – | – | CCCCN1C(=O)[C@H]2Cc3c([nH]c4ccccc34)[C@@H](c3ccsc3)N2C1=O
7.74 | < 5.00 | – | – | – | – | – | – | COc1ccc([C@H]2c3[nH]c4ccccc4c3C[C@@H]3C(=O)N(Cc4ccccc4)C(=O)N23)cc1
8.00 | 6.00 | – | – | – | – | – | – | COc1ccc([C@@H]2c3[nH]c4ccccc4c3C[C@@H]3C(=O)N(C)C(=O)N23)cc1
7.70 | 5.82 | – | – | – | – | – | – | CCCCN1C(=O)[C@H]2Cc3c([nH]c4ccccc34)[C@H](c3ccc(Cl)cc3)N2C1=O
7.00 | 5.00 | – | – | – | – | – | – | COc1ccc([C@H]2c3[nH]c4ccccc4c3C[C@@H]3C(=O)N(CCN4CCCC4)C(=O)N23)cc1
7.22 | 5.30 | – | – | – | – | – | – | CCCCN1C(=O)[C@H]2Cc3c([nH]c4ccccc34)[C@@H](c3ccccc3)N2C1=O
– | – | – | < 5.00 | – | – | 2600 | – | CCCOc1ccccc1-c1nc2[nH]nnc2c(=O)[nH]1 [ZAPRINAST]
